Screens: PubChem, Sanford-Burnham Center for Chemical Genomics
A selection: hits, their analogues and other compounds. The true share with any hit is near 2.5%.
SENP7 inh: inhibitors of human SENP7 protease; Q9BQF6; recombinant SENP7, Z-RLRGG-aminoluciferin luminescence, 40 min; inhibition, % at 5 µM; hit rate 1.5% among 330,000; AID 434973;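 active = inhibition above about 50% at the single test dose, limit read from the data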;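 also: plate controls were DMSO with enzyme for no effect and no enzyme buffer wells for full effect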
SENP8 block-1: blocks human SENP8 cleavage of Nedd8 substrate. Q96LD8. hit rate 0.64% among 360,000. AID 602440. recombinant SENP8, Nedd8 substrate fluorescence. inhibition, % at 20 µM; in the data active = inhibition mostly above about 40%, no sharp cut-off; inactive = mostly below about 27%
Target sequence (Q96LD8 whole entry, looked up): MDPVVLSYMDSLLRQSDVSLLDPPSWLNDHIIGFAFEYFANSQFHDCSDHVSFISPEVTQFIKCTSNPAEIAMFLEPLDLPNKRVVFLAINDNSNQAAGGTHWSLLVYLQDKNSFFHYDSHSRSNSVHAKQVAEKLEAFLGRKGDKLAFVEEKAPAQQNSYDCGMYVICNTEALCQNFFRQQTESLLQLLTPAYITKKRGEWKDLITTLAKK
SENP8 block-2: inhibitors of human SENP8 protease | Q96LD8 | purified SENP8, Z-RLRGG-aminoluciferin cleavage, luminescence | inhibition, % at 10 µM | hit rate 1.2% among 330,000; in the data active = inhibition above about 50%
SENP1 FRET inh: inhibitors of human SENP1 SUMO protease catalytic domain | Q9P0U3 | recombinant SENP1 catalytic domain, CyPet-SUMO1-YPet FRET cleavage | inhibition, % at 10 µM | hit rate 0.21% among 360,000 | AID 624204;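 active = inhibition at least 30% at 10 µM, raw YFP signal under a set limit, fluorescence ratio 0.5 to 1.5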;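 also: 0% = enzyme with DMSO and 100% = no enzyme wells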
Target sequence (Q9P0U3 419-644 limits assumed): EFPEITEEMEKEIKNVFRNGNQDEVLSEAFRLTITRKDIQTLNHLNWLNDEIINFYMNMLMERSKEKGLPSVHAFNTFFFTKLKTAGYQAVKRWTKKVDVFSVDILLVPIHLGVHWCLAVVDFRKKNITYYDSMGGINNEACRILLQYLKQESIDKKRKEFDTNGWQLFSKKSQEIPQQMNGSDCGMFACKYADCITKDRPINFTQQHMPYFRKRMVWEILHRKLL
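Assay system: hSENP1 catalytic domain, recombinant. Amount: SENP1 enzyme, 20 pM final. Schedule: 50 min reaction, RT, dark. Technique: FRET, CFP and YFP emission. Control set: no-enzyme wells low, DMSO-plus-enzyme wells high control.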
SENP6 block: inhibitors of human SENP6 protease | Recombinant SENP6 catalytic domain, aminoluciferin luminescence | inhibition, % at 10 µM | hit rate 1.8% among 330,000;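 active = inhibition above about 50% at the single tested dose, limit read from the data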;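 also: plate controls were DMSO wells with enzyme for no effect and DMSO wells lacking enzyme for full effect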
SENP8 conf: confirmation of human SENP8 protease inhibitors; shares compounds with SENP8 block-1; purified SENP8, Nedd8-AMC/pro-Nedd8 cleavage fluorescence, 30 min; inhibition, % at 25 µM; hit rate 15% among 1,400; AID 624319; in the data active = inhibition mostly above about 39%, no sharp cut-off; inactive = mostly below about 34%
* marks the source's active call; other numbers are inactive results; x = no result shown; ! = not active in a repeat.

SMILES	SENP7 inh	SENP8 block-1	SENP8 block-2	SENP1 FRET inh	SENP6 block	SENP8 conf
COC(=O)CCC(C)C1CCC2C3CCC4CC(O)CCC4(C)C3=CC(=O)C12C (stereo not given)	x	6	x	4	x	x
O=C(c1ccc([N+](=O)[O-])o1)N1CCN(Cc2ccccc2)CC1	24	42*	1	0	-4	29
C/C(=N\NC(=O)c1[nH]c2c([N+](=O)[O-])cc(C)cc2c1-c1ccccc1)c1cccnc1	4	60*	3	2	-8	13
COc1ccc(C(=O)Oc2ccc[nH]c2=O)cc1	-3	14	-17	2	-26	x
O=[N+]([O-])c1cc(S(=O)(=O)N2CCCC2)ccc1NN=C1CCCCC1	-1	23	-10	3	-9	x
O=C(CCN1CCN(c2ccccc2)CC1)N/N=C/c1ccc([N+](=O)[O-])o1	4	55*	8	-2	21	39
CSCC[C@H](NC(=O)N1C[C@H]2C[C@@H](C1)c1cccc(=O)n1C2)C(=O)Nc1ccc(NC(C)=O)cc1	1	46*	-6	2	-4	9
CCC(=NCc1ccccc1)C1=C(O)C(C(=O)OC)C(C)(C)CC1=O (stereo not given)	-1	11	6	0	1	x
Cc1ccccc1-c1cnc(C(O)c2ccc(-c3ccccc3)cc2)[nH]1 (stereo not given)	x	41*	x	1	x	20
CCN(CC)c1ccc(C=Nc2ccc(OC)c(S(=O)(=O)N3CCOCC3)c2)c(O)c1	-1	-10	5	-18	5	x
Nc1ccc2ncccc2c1	9	-208	37	1	43	x
Cc1ccc(-c2c[n+](Cc3ccc(Cl)c(Cl)c3)c3n2CCC3)cc1	-4	9	-14	0	-18	x
COc1ccc2ccccc2c1C1CC(=O)N2CN(C3CCCCC3)CSC2=C1C#N (stereo not given)	-4	75*	-2	3	0	9
O=C(NNc1cc(N2CCOCC2)nc(N2CCOCC2)n1)c1ccc(Cl)c(Cl)c1	14	5	10	-65	49	x
FC(F)(F)c1cccc(Cc2noc(CN3CCC(c4ccncc4)CC3)n2)c1	7	4	5	0	-18	x
COc1ccc(N2C(=O)Cc3ccccc3C2=O)cc1	19	84*	8	-8	39	38
CC(=O)Nc1cc2c(cc1Br)OCCO2	-7	47*	-7	0	-7	-6
CCN(CC)CC(=O)Nc1ccc(-c2nc3cc(NC(=O)CN(CC)CC)ccc3o2)cc1	-1	-482	-2	2	-10	x
Cc1cc(C)n(-c2cc(N3CCN(S(=O)(=O)c4ccc(C)c(C)c4)CC3)ccc2[N+](=O)[O-])n1	9	44*	-2	2	7	13
CCOc1[nH]n(-c2ccccc2)c(=O)c1C=Nc1ccccc1	-4	16	-7	-1	-7	x
COc1ccc2c(c1OC)C(=O)OC2C1c2c(cc3c(c2OC)OCO3)CCN1C (stereo not given)	1	-12	3	1	-15	x
CCOc1ccc(Br)cc1C1=NN(C(C)=O)C(c2ccc([N+](=O)[O-])s2)O1 (stereo not given)	24	60*	28	-4	42	56*
CC[C@H](CO)Oc1cc(NCc2cccc(N)c2)c2ncn(C(C)C)c2c1	x	56*	x	-42	x	87*
CC(C)NC(=O)Nc1ccc2c(c1)C(=O)N([C@@H](C)CO)C[C@H](C)[C@H](CN(C)S(=O)(=O)c1ccccc1)OCCCC[C@H](C)O2	x	-115	x	3	x	x
CCOC(=O)c1n[nH]n(-c2cc(Cl)cc(Cl)c2)c1=O	-8	6	4	0	-13	x
SMILES	SENP7 inh	SENP8 block-1	SENP8 block-2	SENP1 FRET inh	SENP6 block	SENP8 conf
Cc1cccnc1C1=NOC(Cc2ccccc2)C(=O)N1CCOc1ccc(F)cc1 (stereo not given)	x	3	x	1	x	x
CC(C)(C)c1cc(C(=O)NNc2cccc(Cl)c2)n(Cc2ccccc2)n1	-6	43*	-4	1	-8	20
CCn1c2ccccc2c2nnc(NN)nc21	8	33	7	0	21	x
O=C(Nc1ccc(NC(=O)c2ccccn2)cc1)C(=O)Nc1ccc2c(c1)OCCO2	-7	-39	6	2	-19	x
C[C@@H]1CN(Cc2nc(-c3cccs3)no2)C[C@H](C)O1	-13	42*	-11	-1	1	-6
O=C1CC(N(O)c2ccccc2)C(=O)N1c1cc(Cl)cc(Cl)c1 (stereo not given)	-1	44*	-11	-1	-6	17
CN(C)/C=C/C(=O)c1cnc(-c2ccccc2)s1	-10	10	-4	0	0	x
Cc1nc2c(C(=O)Nc3ccc(N4CCCC(O)C4)cc3)snc2c(=O)[nH]1 (stereo not given)	-5	57*	-1	3	-2	-4
CC(C)Nc1ccc(C(CC(N)=O)NC(=O)c2ccc(Br)cc2)cc1[N+](=O)[O-] (stereo not given)	3	17	-4	3	-5	x
COc1ccc(C2c3[nH]c4ccccc4c3C[C@H]3C(=O)N(c4ccccc4C(=O)N4CCC[C@H]4C(=O)O)C(=O)N23)cc1 (stereo not given in full)	-2	42*	3	-47	-2	2
CCCNC(=O)c1c(O)c2c([nH]c1=O)CCCC2	1	7	-8	1	-9	x
COc1ccc(CNC(=O)[C@H](Cc2ccccc2)NC(=O)C2CCN(C(=O)[C@H](C)N)CC2)cc1	-4	51*	-1	5	-4	9
COc1ccc(-c2[nH][nH]c(=O)c2NC(=O)c2ccc(C)cc2)cc1	x	45*	x	2	x	14
O=c1ccc(NS(=O)(=O)c2ccccc2Cl)cn1Cc1ccc(Cl)c(Cl)c1	10	39*	10	-13	21	-7
N#CC(C#N)=c1ccc2c(c1)NC1(CCCCC1)N=2	9	42*	18	-4	15	24*
Cc1ccc(NC(=O)c2sc(N)nc2-c2ccc([N+](=O)[O-])cc2)c(C)c1	-13	45*	-7	6	-3	11
CCOCC(=O)Nc1nc2ccc(S(C)(=O)=O)cc2s1	4	17	2	1	-2	x
NC(=O)CC(NC(=O)c1ccccc1)c1ccc(NC2CCCCC2)c([N+](=O)[O-])c1 (stereo not given)	9	43*	-10	5	-16	18
Clc1ss/c(=N\c2ccccn2)c1Cl	13	49*	-3	-2	15	29
CCn1c(C)cc(C(=O)COC(=O)CNC(=O)c2ccco2)c1C	x	-8	x	1	x	x
COC(=O)c1c(C(=O)OC)c2cccc3cc(-c4ccccc4)c4ccc1c4n32	20	74*	23	-2	40	27
Cc1sc(NC(=O)c2cccs2)nc1-c1ccccc1	-7	-31	-16	-1	-32	x
CC1(C(=O)NCc2ccccc2)CN(S(C)(=O)=O)CC(=O)N1CCc1c[nH]c2ccccc12 (stereo not given)	x	11	x	-1	x	x
CCOC1=C2[C@H]([C@H]3C(=O)N(c4ccccc4)C(=O)[C@H]3C1)[C@@H](C(C)C)N(S(=O)(=O)c1ccc(C)cc1)[C@H]2c1ccccc1	x	5	x	1	x	x
CN1CCC(=NNC(=O)C(=O)NC2CCCCC2)CC1	5	7	-2	-1	-16	x
O=C(CCc1ccccc1)Nc1ccc2c(c1)OCO2	5	7	-1	-1	11	x
